Measurements from PubChem BioAssay.
Calls of active or inactive are those of the source.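 How the source made its calls, unless noted: active means GFP response above 150% of the DMSO level; inconclusive means fewer than 70 events counted for a yeast strain; inactive means the rest.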

Key:
[1] = RPL19A-GFP modulators, yeast TOR pathway, confirmation, cell-based, S. cerevisiae, flow cytometry, cherry picks, mother/daughter gates (AID 2270;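 active means GFP response below 50% of the DMSO control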); conditions: S. cerevisiae RPL19A-GFP strain, 3 h, at 10 µM, stronger effect = lower value, 100 = same GFP as DMSO wells
[2] = LAP4-GFP expression modulators in yeast, confirmation, cell-based, cherry picks, flow cytometry, mother/daughter gates (AID 2271;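 active means GFP response above 150% of the DMSO control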;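 further: ratio of sample to DMSO plate mean so 100% equals DMSO level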); conditions: S. cerevisiae LAP4-GFP strain, 3 h, at 10 µM, stronger effect = higher value, 100 means same as DMSO control
In short: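 System: Alexa 633-stained baker's yeast GFP-fusion strain; quantity: 0.2 OD600 cells; timing: compound exposure 3 h at 30 °C, end-over-end rotation; detection: HT flow cytometry, GFP fluorescence channel; measure: per-gate (all, mother, daughter) GFP response vs DMSO; control set: DMSO-only negative wells, rapamycin 400 ng/mL positive wells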

[3] = modulators of MEP2-GFP levels in yeast, confirmation, S. cerevisiae, flow cytometry GFP, cherry picks (AID 2272;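 active means GFP response above 150% of the DMSO control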;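 further: ratio of well signal to plate DMSO mean so 100% equals DMSO level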); conditions: S. cerevisiae MEP2-GFP strain, 3 h, at 10 µM, stronger effect = higher value
[4] = AGP1-GFP expression modulators, hit retest, confirmation, cell-based, flow cytometry, S. cerevisiae, cherry picks (AID 2273);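 further: median GFP channel fluorescence over the whole cell population gate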; conditions: S. cerevisiae AGP1-GFP strain, 3 h, at 10 µM
[5] = modulators of CIT2-GFP expression in yeast, confirmation, S. cerevisiae, GFP fusion, cherry picks, mother/daughter gates (AID 2274); conditions: S. cerevisiae CIT2-GFP strain, flow cytometry, 3 h, at 10 µM, stronger effect = higher value
[6] = measured here: daughter cell gate
[7] = measured here: mother cell gate
[8] = measured here: daughter cell gate response
[9] = measured here: mother cell gate response

| SMILES | GFP response vs DMSO [1] | GFP response vs DMSO [1, 6] | GFP response vs DMSO [1, 7] | GFP response relative to DMSO [2] | GFP response relative to DMSO [2, 8] | GFP response relative to DMSO [2, 9] | GFP response vs DMSO [3] | GFP response, % of DMSO [4] | GFP response, % of DMSO [5] | GFP response, % of DMSO [5, 6] | GFP response, % of DMSO [5, 7] |
| --- | --- | --- | --- | --- | --- | --- | --- | --- | --- | --- | --- |
| COc1ccc(-c2nc3cccc(C)n3c2NCc2ccco2)cc1OC | 101% (inactive) | 99.5% | 100% | 100% (inactive) | 101% | 101% | 97.2% (inactive) | 99.5% (inactive) | 97.2% (inactive) | 99.3% | 97.1% |
| COc1ccc(C2CC(c3ccccc3)=NN2S(=O)(=O)c2ccc(C)cc2)c(OC)c1 (stereo not drawn) | 102% (inactive) | 98.8% | 100% | 102% (inactive) | 99.1% | 104% | 103% (inactive) | 101% (inactive) | 102% (inactive) | 99.2% | 99.3% |
| CCOC(=O)C1(CCCc2ccccc2)CCN(C(=O)c2cc(C)nn2CC)CC1 | 99.3% (inactive) | 99.8% | 99.8% | 98.8% (inactive) | 102% | 98.5% | 97.5% (inactive) | 99.3% (inactive) | 102% (inactive) | 104% | 101% |
| Oc1c(C(Nc2cccc(C(F)(F)F)c2)c2ccncc2)ccc2cccnc12 (stereo not drawn) | 105% (inactive) | 104% | 102% | 135% (inactive) | 120% | 136% | 112% (inactive) | 94% (inactive) | 99.3% (inactive) | 102% | 94.5% |
| O=C(COC(=O)C1CCN(c2ccc(C(F)(F)F)cn2)CC1)Nc1cccc(F)c1 | 95% (inactive) | 94.6% | 96.1% | 102% (inactive) | 102% | 100% | 96.2% (inactive) | 97.2% (inactive) | 104% (inactive) | 108% | 102% |
| O=C(Nc1ccc(F)cc1)C1CCCN(c2cnccn2)C1 (stereo not drawn) | 102% (inactive) | 101% | 102% | 99.5% (inactive) | 99.1% | 100% | 96.8% (inactive) | 105% (inactive) | 102% (inactive) | 99.2% | 103% |
| Cc1cccn2c(=O)c(/C=C(\C#N)C(=O)NC3CCS(=O)(=O)C3)c(N3CCC(C)CC3)nc12 (stereo not drawn) | 102% (inactive) | 101% | 102% | 96.2% (inactive) | 97.2% | 95.2% | 102% (inactive) | 101% (inactive) | 107% (inactive) | 99.7% | 109% |
| O=C(O)CCc1ccc(-c2ccc(Br)cc2)o1 | 99.4% (inactive) | 92.2% | 97% | 137% (inactive) | 119% | 129% | 99% (inactive) | 86.6% (inactive) | 84.3% (inactive) | 81.2% | 82.1% |
| O=S(=O)(Nc1cccc(-c2ccc(N3CCCCCC3)nn2)c1)c1ccccc1F | 101% (inactive) | 99.3% | 101% | 95.7% (inactive) | 95.9% | 95.2% | 99% (inactive) | 107% (inactive) | 100% (inactive) | 101% | 101% |
| COc1cc(OC)cc(C(=O)N2CCN(c3ccccc3F)CC2)c1 | 98.6% (inactive) | 97.3% | 99.1% | 97.4% (inactive) | 98.7% | 98.3% | 100% (inactive) | 98.3% (inactive) | 99.1% (inactive) | 99.7% | 98.7% |
| CCOc1ccc(C(=O)/C=C/c2ccccc2C(F)(F)F)cc1 | 98.2% (inactive) | 96.9% | 99% | 97.9% (inactive) | 99.2% | 96.1% | 100% (inactive) | 99.1% (inactive) | 104% (inactive) | 105% | 103% |
| COc1ccc(OC(=O)c2cccc(S(=O)(=O)N3CCCC3)c2)cc1 | 96.6% (inactive) | 95.4% | 96.1% | 90.2% (inactive) | 91.2% | 89.7% | 105% (inactive) | 96.4% (inactive) | 103% (inactive) | 103% | 101% |
| O=C(OCC(=O)N1CCN(C(=O)c2ccco2)CC1)c1cc(-c2cccc(Br)c2)nc2ccccc12 | 80.3% (inactive) | 75.5% | 76.9% | 139% (inactive) | 117% | 144% | 125% (inactive) | 127% (inactive) | 128% (inactive) | 114% | 125% |
| Cc1[nH][nH]c(=O)c1C(c1ccc(-c2ccc(Cl)c(Cl)c2)o1)c1c(C)[nH][nH]c1=O | 104% (inactive) | 104% | 101% | 173% (active) | 142% | 169% | 130% (inactive) | 115% (inactive) | 103% (inactive) | 105% | 102% |
| COc1ccc([N+](=O)[O-])c(S(=O)(=O)c2ccccc2)n1 | 93.7% (inactive) | 95.8% | 90.8% | 195% (active) | 170% | 204% | 112% (inactive) | 113% (inactive) | 86% (inactive) | 96.8% | 75.8% |
| O=S(=O)(/N=C(/Sc1ccccc1)c1ccccc1)c1ccccc1 | 92% (inactive) | 92.5% | 89.8% | 179% (active) | 152% | 180% | 106% (inactive) | 101% (inactive) | 84.7% (inactive) | 88.7% | 79.2% |
| Cc1cc(N2CCC(C)CC2)n2nc(C)c(-c3ccccc3)c2n1 | 101% (inactive) | 101% | 101% | 97.7% (inactive) | 93.6% | 97.5% | 104% (inactive) | 98.4% (inactive) | 101% (inactive) | 102% | 99.1% |

| SMILES | GFP response vs DMSO [1] | GFP response vs DMSO [1, 6] | GFP response vs DMSO [1, 7] | GFP response relative to DMSO [2] | GFP response relative to DMSO [2, 8] | GFP response relative to DMSO [2, 9] | GFP response vs DMSO [3] | GFP response, % of DMSO [4] | GFP response, % of DMSO [5] | GFP response, % of DMSO [5, 6] | GFP response, % of DMSO [5, 7] |
| --- | --- | --- | --- | --- | --- | --- | --- | --- | --- | --- | --- |
| CCN(c1ccccc1)S(=O)(=O)c1ccc(C(=O)Nc2nnc(COC)o2)cc1 | 101% (inactive) | 99.5% | 102% | 96.2% (inactive) | 97.2% | 98.3% | 100% (inactive) | 99.2% (inactive) | 96.5% (inactive) | 94.8% | 98.7% |
| CCCc1[nH]nc2c1C(c1ccc(OCCN3CCOCC3)c(OCC)c1)C(C#N)=C(N)O2 (stereo not drawn) | 98.4% (inactive) | 98.4% | 98.9% | 90.2% (inactive) | 95.6% | 91.1% | 97.8% (inactive) | 97.8% (inactive) | 107% (inactive) | 105% | 108% |
| Cc1ccc(N2C(=O)C(Cl)=C(Nc3c(C)n(C)n(-c4ccccc4)c3=O)C2=O)cc1 | 96.9% (inactive) | 93.9% | 96.1% | 101% (inactive) | 101% | 101% | 101% (inactive) | 105% (inactive) | 100% (inactive) | 103% | 100% |
| O=[N+]([O-])c1cccc(-c2ccc(/C=N/Nc3nc(N4CCCCC4)nc(N4CCCCC4)n3)o2)c1 | 96.8% (inactive) | 94.3% | 98.2% | 118% (inactive) | 114% | 123% | 108% (inactive) | 105% (inactive) | 101% (inactive) | 95.2% | 102% |
| Cc1cc(C)n(C(=O)/C(C#N)=N\Nc2ccccc2[N+](=O)[O-])n1 | 91.7% (inactive) | 71.4% | 88.6% | 138% (inactive) | 98.7% | 154% | 163% (inactive) | 123% (inactive) | 102% (inactive) | 73.6% | 105% |
| Oc1ccc(-c2csc(-c3ccccc3)n2)cc1O | 97% (inactive) | 93.2% | 96.5% | 124% (inactive) | 120% | 129% | 101% (inactive) | 96% (inactive) | 93.4% (inactive) | 93.7% | 90.8% |
| COc1cccc(-c2nnc(NC(=O)c3ccc(S(=O)(=O)N(CC(C)C)CC(C)C)cc3)o2)c1 | 99.7% (inactive) | 99.8% | 100% | 98.8% (inactive) | 97.9% | 97.5% | 102% (inactive) | 101% (inactive) | 102% (inactive) | 102% | 101% |
| COc1ccccc1Oc1ccc(S(=O)(=O)N2CCCC2)cc1 | 102% (inactive) | 100% | 103% | 91.4% (inactive) | 91% | 95.2% | 95.7% (inactive) | 93.5% (inactive) | 93.9% (inactive) | 94.8% | 92.3% |
| CCCc1[nH]nc2c1C(c1ccc(OC(=O)c3ccco3)cc1)C(C#N)=C(N)O2 (stereo not drawn) | 99.9% (inactive) | 101% | 101% | 91.9% (inactive) | 92.2% | 91.6% | 124% (inactive) | 102% (inactive) | 105% (inactive) | 108% | 105% |
| COc1cc(NC(=O)c2ccc(C)cc2)ccc1NC(=O)c1cc2ccccc2o1 | 95.4% (inactive) | 86% | 85.2% | 95.7% (inactive) | 91% | 91% | 99% (inactive) | 109% (inactive) | 100% (inactive) | 88.4% | 89.5% |
| CCCc1[nH]nc2c1C(c1cccc(OC)c1)C(C#N)=C(N)O2 (stereo not drawn) | 103% (inactive) | 101% | 103% | 98.2% (inactive) | 95.9% | 97.3% | 105% (inactive) | 98.6% (inactive) | 102% (inactive) | 97.4% | 103% |
| CCOc1c(Br)ccc2c1sc1nc[nH]c(=O)c12 | 101% (inactive) | 99.8% | 100% | 105% (inactive) | 99% | 108% | 103% (inactive) | 99.1% (inactive) | 100% (inactive) | 97.6% | 100% |
| Cc1cc(/C=C2/SC(=S)N(c3cccc(Cl)c3)C2=O)c(C)n1-c1cccnc1 | 107% (inactive) | 106% | 108% | 133% (inactive) | 125% | 136% | 135% (inactive) | 110% (inactive) | 118% (inactive) | 117% | 117% |
| CC(=O)Oc1oc(-c2ccccc2)nc1C=Nc1ccc(N(C)C)cc1 | 100% (inactive) | 100% | 99.2% | 95% (inactive) | 91% | 98.3% | 95.7% (inactive) | 97% (inactive) | 92.6% (inactive) | 91.5% | 92.3% |
| O=C(Nc1nc(-c2ccccc2)cs1)c1cccs1 | 99.7% (inactive) | 94.2% | 101% | 101% (inactive) | 100% | 106% | 93.5% (inactive) | 86.9% (inactive) | 97.8% (inactive) | 94.8% | 98.7% |
| CCCn1c(=O)c(C(=O)Nc2ccccc2)c(O)c2ccccc21 | 96.7% (inactive) | 96.4% | 95.6% | 100% (inactive) | 97.5% | 98.4% | 99.3% (inactive) | 96.6% (inactive) | 98.6% (inactive) | 95.8% | 97.1% |
